# Rows were chosen to be rich in hits. Some 1.9% of all compounds tested hit in one or more screens of this group.
# HIF activator: HIF pathway transcriptional activation; U2OS HRE-luciferase reporter, luminescence; normalized: DMSO 0%, desferrioxamine 100%; activation, % at 7.5 µM (by protocol); 300,000 compounds, 0.32% hits;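 active means mean activation of at least 10% of the iron chelator positive control signal, with at least half of replicates also reaching 10%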
# PP1 inh: blocks human PP1-alpha phosphatase, a PP5 counter-screen; P62136; purified PP1alpha, OMFP fluorescence; inhibition, % at 6.7 µM; 320,000 compounds, 0.9% hits;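 active means inhibition above the mean inhibition of all tested compounds plus 3 SD, computed separately for each screening campaign, cut at about 15% in these data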
# Target sequence (P62136 whole entry, looked up): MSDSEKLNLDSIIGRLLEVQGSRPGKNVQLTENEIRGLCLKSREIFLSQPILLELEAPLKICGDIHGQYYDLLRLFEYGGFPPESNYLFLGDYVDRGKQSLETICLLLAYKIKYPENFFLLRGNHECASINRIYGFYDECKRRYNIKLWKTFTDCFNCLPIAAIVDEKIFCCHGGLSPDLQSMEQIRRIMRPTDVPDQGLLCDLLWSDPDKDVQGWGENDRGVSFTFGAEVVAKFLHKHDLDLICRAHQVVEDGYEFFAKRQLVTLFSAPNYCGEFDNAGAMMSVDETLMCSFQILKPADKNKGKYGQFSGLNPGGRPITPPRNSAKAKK
# HCV NS3 hel inh: HCV NS3 helicase inhibition; NS3 helicase DNA unwinding, Cy5 molecular beacon fluorescence; inhibition, % at 10.9 µM; 290,000 compounds, 0.56% hits;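 active means inhibition above the mean of all tested compounds plus 3 SD, set per campaign, cut at about 35% in these data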
#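 test system = hepatitis C virus NS3 helicase domain fragment enzyme | reagent = annealed dual-labelled DNA beacon duplex, ATP-started | times = 1 h at 25 °C | detection = Cy5 fluorescence, 0 and 60 min reads | read-out basis = percent inhibition from t60/t0 fluorescence ratio | control set = DMSO and thioflavine S | replication = one well per compound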
# PP5 inh: inhibitors of human protein phosphatase 5 (PP5); purified PP5c, OMFP substrate fluorescence; inhibition, % at 6.7 µM; 320,000 compounds, 0.18% hits; AID 1987;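 active means inhibition above the campaign's mean inhibition across all tested compounds plus 3 SD, cut at about 9.5% in these data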
# DNA FID counter: displaces DNA intercalator in HCV helicase counter-screen; DNA fluorescent intercalator displacement, fluorescence; inhibition, % at 7.9 µM; AID 1845; 290,000 compounds, 0.17% hits; in the data active means inhibition above about 37%;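 further: higher means more ethidium bromide displaced from hairpin DNA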
# PP1 inh confirm: human PP1 phosphatase inhibition, confirmation; purified PP1alpha, OMFP substrate fluorescence; AID 2358; inhibition, % at 6.7 µM; 1,900 compounds, 52% hits; shares compounds with PP1 inh;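 active means mean PP1 inhibition above a set limit taken from the earlier primary screen, cut at about 15% in these data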
# PP5 counter: inhibits human PP5 phosphatase in PP1 counter-screen; inhibition, % at 6.7 µM; shares compounds with PP1 inh; purified PP5c, OMFP fluorescence; 1,900 compounds, 4% hits;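 active means mean PP5 inhibition over triplicate wells above about 9.5% taken from the earlier PP1 screen, limit read from the data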
# Numbers stand for hits; - = inactive; . = not tested or not shown.
SMILES,HIF activator,PP1 inh,HCV NS3 hel inh,PP5 inh,DNA FID counter,PP1 inh confirm,PP5 counter
O=C(NCCCCc1ccccc1)C12CN(Cc3ccccc3)CC1C(c1cccc([N+](=O)[O-])c1)=NO2 (stereo not given),-,24,-,-,-,-,-
CCN(CC)CCCN1C(=O)CSC1c1ccc([N+](=O)[O-])cc1 (stereo not given),-,-,-,-,-,.,.
Cc1ccc(C)c(S(=O)(=O)NCC(=O)Nc2ccc3c(c2)OCO3)c1,-,.,-,.,-,.,.
O=C(CCN1C(=O)C2CCCCC2C1=O)N1CCN(S(=O)(=O)c2ccccc2)CC1 (stereo not given),-,33,.,-,.,-,-
N=C1/C(=C/c2ccc(-c3cccc(C(=O)O)c3)o2)C(=O)N=C2SC=C(c3ccccc3)N12,-,72,-,-,-,44,-
CC1=NNC(=O)/C1=C\c1cn(-c2ccccc2)nc1-c1cccs1,-,19,-,-,-,-,-
COc1ccc(S(=O)(=O)N2CCCC2CNC(=O)C(=O)NCc2ccc(C)cc2)cc1 (stereo not given),-,-,.,-,.,.,.
O=C(Nc1nccs1)c1ccc(-c2ccc([N+](=O)[O-])cc2)o1,-,18,-,-,-,23,-
Cc1cc(-c2csc(NC(=O)C3=COCCO3)n2)c(C)n1C,-,-,.,-,.,.,.
CCOc1cc(CNc2ccc3c(c2)CCC3)ccc1OC,-,-,-,-,-,.,.
CCCNC(=O)NC(C(=O)OC)C12CC3CC(CC(C3)C1)C2 (stereo not given),-,-,-,-,-,.,.
CCc1ccc(NC(=O)Cn2c(=O)c3cccn3c3ccccc32)cc1,-,22,-,-,-,18,-
Cc1ccccc1C(=O)NCC(=O)OC(C)C(=O)Nc1cccc(S(=O)(=O)N2CCOCC2)c1 (stereo not given),-,-,.,-,.,.,.
Cc1cc(/C=C\c2ccc3cc(N(C)C)ccc3[n+]2C)c(C)n1-c1ccccc1,.,34,.,-,.,-,-
Cc1nn(C)cc1-c1csc(N)n1,-,-,-,-,-,.,.
CCCCCCCCCCOC(=O)Cn1c(COc2ccccc2)[n+](C)c2ccccc21,-,35.8,-,-,-,-,-
CCC(=O)NC(c1ccco1)c1cc(Cl)c2cccnc2c1O (stereo not given),-,-,-,-,-,.,.
Cc1cc(C)n(-c2nc(Nc3ccccc3C(F)(F)F)nc(-n3nc(C)cc3C)n2)n1,-,30,-,-,-,17,-
O=C(CSc1nnc2c(n1)[nH]c1ccccc12)NCc1ccccc1F,-,22.5,-,-,-,-,-
C/C(=N\NC(=O)c1cccc(S(=O)(=O)N2CCCC2)c1)c1ccc(C)cc1,-,-,.,-,.,.,.
CC(C)(C)C1CCC(=NNC(=O)C2COc3ccccc3O2)CC1 (stereo not given),.,-,.,-,.,.,.
O=C(Nc1nnc(SCc2c(Cl)cccc2Cl)s1)c1ccc2ncsc2c1,-,-,-,-,-,.,.
COc1ccc2c(Cl)c(C(=O)N/N=C/c3ccc4c(c3)OCO4)sc2c1,-,20,-,-,-,48,-
O=C(COc1ccc(-c2ccccc2)cc1)N/N=C/c1ccccc1Br,-,18,-,-,-,-,-
Cc1ccccc1NC(=O)C1C2CCC(O2)C1C(=O)O (stereo not given),-,50.8,-,62.8,-,31.7,40.6
Cn1c(=O)[nH]c2ncccc21,-,28.4,-,-,-,-,-

# Compound activity (PubChem)
